According to ChEMBL document CHEMBL1131049, “Antiviral activities of methylated nordihydroguaiaretic acids. 2. Targeting herpes simplex virus replication by the mutation insensitive transcription inhibitor tetra-O-methyl-NDGA” (J Med Chem, 1998):
Where “and” joins values, the source holds several entries; their conditions need not be identical. Identical values can stand only once.

Assays:
[1] = system: Mus musculus; assay: Percent Change in body weight of 5 mice when intraperitoneally administered daily once for 7 days at dose 50 mg/kg; assay type: functional; settings: route intraperitoneal
[2] = system: Mus musculus; assay: Percent Change in body weight of 5 mice when intraperitoneally administered daily once for 1 day at dose 300 mg/kg; assay type: functional; settings: route intraperitoneal
[3] = Mortality in 5 mice when intraperitoneally administered daily twice for 5 days at dose 50 mg/kg; assay type: ADME, organism-based; set-up: dose 50 mg/kg, route intraperitoneal; settings: mouse, in vivo, ip, 120 h
[4] = Mortality in 5 mice when intraperitoneally administered daily once for 7 days at dose 100 mg/kg; assay type: ADME, organism-based; set-up: dose 100 mg/kg, route intraperitoneal; settings: mouse, in vivo, ip, 168 h
[5] = Mortality in 5 mice when intraperitoneally administered daily once for 7 days at dose 25 mg/kg; assay type: ADME, organism-based; set-up: dose 25 mg/kg, route intraperitoneal; settings: mouse, in vivo, ip, 168 h
[6] = Mortality in 5 mice when intraperitoneally administered daily once for 7 days at dose 50 mg/kg; assay type: ADME, organism-based; set-up: dose 50 mg/kg, route intraperitoneal; settings: mouse, in vivo, ip, 168 h
[7] = system: Vero; assay: Comparative Potency (IC50s) at HSV-1 passage 3 in vero cells; assay type: functional, cell-based; settings: Chlorocebus sabaeus
Summary of the method: (§1)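 Vero cells infected with 100 TCID50 of HSV-1 (Sm44) or HSV-2 (Sav); compound in DMSO diluted in medium and added 2 h post-infection, triplicates per concentration. Passaging: virus recovered from cultures at the IC50 infected fresh Vero cells, and the IC50 was redetermined each passage.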

[8] = system: Vero; assay: Comparative Potency (IC50s) at HSV-1 passage 4 in vero cells; assay type: functional, cell-based; settings: Chlorocebus sabaeus; summary of the method: as §1
[9] = system: Vero; assay: Comparative Potency (IC50s) at HSV-1 passage 5 in vero cells; assay type: functional, cell-based; settings: Chlorocebus sabaeus; summary of the method: as §1
[10] = system: Vero; assay: Comparative Potency (IC50s) at HSV-1 passage 6 in vero cells; assay type: functional, cell-based; settings: Chlorocebus sabaeus; summary of the method: as §1
[11] = system: Vero; assay: Comparative Potency (IC50s) at HSV-1 passage 2 in vero cells; assay type: functional, cell-based; settings: Chlorocebus sabaeus; summary of the method: as §1
[12] = system: Vero; assay: Comparative Potency (IC50s) at HSV-1 passage 7 in vero cells; assay type: functional, cell-based; settings: Chlorocebus sabaeus; summary of the method: as §1
[13] = system: Vero; assay: Comparative Potency (IC50s) at HSV-1 passage 8 in vero cells; assay type: functional, cell-based; settings: Chlorocebus sabaeus; summary of the method: as §1
[14] = system: Vero; assay: Comparative Potency (IC50s) at HSV-1 passage 9 in vero cells; assay type: functional, cell-based; settings: Chlorocebus sabaeus; summary of the method: as §1
[15] = system: Vero; assay: Comparative Potency (IC50s) at HSV-2 passage 1 in vero cells; assay type: functional, cell-based; settings: Chlorocebus sabaeus; summary of the method: as §1
[16] = system: Vero; assay: Comparative Potency (IC50s) at HSV-2 passage 2 in vero cells; assay type: functional, cell-based; settings: Chlorocebus sabaeus; summary of the method: as §1
[17] = system: Vero; assay: Comparative Potency (IC50s) at HSV-2 passage 3 in vero cells; assay type: functional, cell-based; settings: Chlorocebus sabaeus; summary of the method: as §1
[18] = system: Vero; assay: Comparative Potency (IC50s) at HSV-2 passage 4 in vero cells; assay type: functional, cell-based; settings: Chlorocebus sabaeus; summary of the method: as §1
[19] = Relative safety was expressed as Selective index (TC50/IC50) at HSV-1 passage 4 in vero cells; assay type: functional
Summary of the method: (§2)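 SI = TC50/IC50 per passage. IC50 comes from serial passage of HSV-1 Sm44 or HSV-2 Sav in Vero cells (100 TCID50, drug added 2 h p.i., CPE read-out, triplicates). TC50 comes from uninfected Vero cells by a tetrazolium viability assay, run three times in triplicate and averaged.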

[20] = Relative safety was expressed as Selective index (TC50/IC50) at HSV-1 passage 6 in vero cells; assay type: functional; summary of the method: as §2
[21] = Relative safety was expressed as Selective index (TC50/IC50) at HSV-1 passage 7 in vero cells; assay type: functional; summary of the method: as §2
[22] = Relative safety was expressed as Selective index (TC50/IC50) at HSV-1 passage 8 in vero cells; assay type: functional; summary of the method: as §2
[23] = Relative safety was expressed as Selective index (TC50/IC50) at HSV-1 passage 9 in vero cells; assay type: functional; summary of the method: as §2
[24] = Relative safety was expressed as Selective index (TC50/IC50) at HSV-2 passage 1 in vero cells; assay type: functional; summary of the method: as §2
[25] = Relative safety was expressed as Selective index (TC50/IC50) at HSV-1 passage 1 in vero cells; assay type: functional; summary of the method: as §2
[26] = Relative safety was expressed as Selective index (TC50/IC50) at HSV-1 passage 10 in vero cells; assay type: functional; summary of the method: as §2
[27] = Relative safety was expressed as Selective index (TC50/IC50) at HSV-1 passage 2 in vero cells; assay type: functional; summary of the method: as §2
[28] = Relative safety was expressed as Selective index (TC50/IC50) at HSV-1 passage 3 in vero cells; assay type: functional; summary of the method: as §2
[29] = Relative safety was expressed as Selective index (TC50/IC50) at HSV-2 passage 2 in vero cells; assay type: functional; summary of the method: as §2
[30] = Relative safety was expressed as Selective index (TC50/IC50) at HSV-2 passage 3 in vero cells; assay type: functional; summary of the method: as §2
[31] = Relative safety was expressed as Selective index (TC50/IC50) at HSV-2 passage 4 in vero cells; assay type: functional; summary of the method: as §2
[32] = system: Vero; assay: Comparative Potency (IC50s) at HSV-1 passage 10 in vero cells; assay type: functional, cell-based, Chlorocebus sabaeus; summary of the method: as §1
[33] = Relative safety was expressed as Selective index (TC50/IC50) at HSV-1 passage 5 in vero cells; assay type: functional; summary of the method: as §2
[34] = Ralative safety was expressed as Selective index (TC50/IC50) at HSV-1 passage 6 in vero cells; assay type: functional; summary of the method: as §2
[35] = Ralative safety was expressed as Selective index (TC50/IC50) at HSV-1 passage 1 in vero cells; assay type: functional; summary of the method: as §2
[36] = Ralative safety was expressed as Selective index (TC50/IC50) at HSV-1 passage 2 in vero cells; assay type: functional; summary of the method: as §2
[37] = Ralative safety was expressed as Selective index (TC50/IC50) at HSV-1 passage 3 in vero cells; assay type: functional; summary of the method: as §2
[38] = Ralative safety was expressed as Selective index (TC50/IC50) at HSV-1 passage 4 in vero cells; assay type: functional; summary of the method: as §2
[39] = Ralative safety was expressed as Selective index (TC50/IC50) at HSV-1 passage 5 in vero cells; assay type: functional; summary of the method: as §2
[40] = Ralative safety was expressed as Selective index (TC50/IC50) at HSV-1 passage 7 in vero cells; assay type: functional; summary of the method: as §2
[41] = Ralative safety was expressed as Selective index (TC50/IC50) at HSV-1 passage 8 in vero cells; assay type: functional; summary of the method: as §2
[42] = Ralative safety was expressed as Selective index (TC50/IC50) at HSV-1 passage 9 in vero cells; assay type: functional; summary of the method: as §2
[43] = Ralative safety was expressed as Selective index (TC50/IC50) at HSV-2 passage 2 in vero cells; assay type: functional; summary of the method: as §2
[44] = Ralative safety was expressed as Selective index (TC50/IC50) at HSV-2 passage 3 in vero cells; assay type: functional; summary of the method: as §2
[45] = Ralative safety was expressed as Selective index (TC50/IC50) at HSV-2 passage 4 in vero cells; assay type: functional; summary of the method: as §2
[46] = Ralative safety was expressed as Selective index (TC50/IC50) at HSV-2 passage 1 in vero cells; assay type: functional; summary of the method: as §2
[47] = Ralative safety was expressed as Selective index (TC50/IC50) at HSV-1 passage 10 in vero cells; assay type: functional; summary of the method: as §2

Which Change [1] does the source give for `COc1ccc(C[C@@H](C)[C@@H](C)Cc2ccc(OC)c(OC)c2)cc1OC` [TERAMEPROCOL] here?
The Change was -2.8%.

What about the Change [2] of the same compound?
The Change was -2.66%.

And the Mortality [3]?
Its Mortality is 1.

And the Mortality [4]?
The Mortality was 0.

What about the Mortality [5] of the same compound?
Its Mortality is 0.

And the Mortality [6]?
The Mortality was 0.

And the IC50 [7]?
Its IC50 is 8.24 µM.

And the IC50 [8]?
Its IC50 is 5.97 µM.

What about the IC50 [9] of the same compound?
Its IC50 is 6.48 µM.

What about the IC50 [10] of the same compound?
The IC50 was 6.98 µM.

What about the IC50 [11] of the same compound?
The IC50 was 4.4 µM.

What about the IC50 [12] of the same compound?
Its IC50 is 6.98 µM.

What about the IC50 [13] of the same compound?
The IC50 was 9.91 µM.

What about the IC50 [14] of the same compound?
The IC50 was 8.82 µM.

And the IC50 [15]?
Its IC50 is 4.18 µM.

And the IC50 [16]?
The IC50 was 11.1 µM.

What about the IC50 [17] of the same compound?
Its IC50 is 11.1 µM.

What about the IC50 [18] of the same compound?
The IC50 was 11.1 µM.

What about the Selectivity index [19] of the same compound?
The Selectivity index was 26.8.

And the Selectivity index [20]?
The Selectivity index was 22.9.

And the Selectivity index [21]?
The Selectivity index was 22.9.

What about the Selectivity index [22] of the same compound?
Its Selectivity index is 16.1.

And the Selectivity index [23]?
The Selectivity index was 18.1.

What about the Selectivity index [24] of the same compound?
The Selectivity index was 38.3.

What about the Selectivity index [25] of the same compound?
The Selectivity index was 13.7.

And the Selectivity index [26]?
The Selectivity index was 33.5.

And the Selectivity index [27]?
The Selectivity index was 36.4.

And the Selectivity index [28]?
Its Selectivity index is 19.4.

What about the Selectivity index [29] of the same compound?
Its Selectivity index is 14.4.

What about the Selectivity index [30] of the same compound?
The Selectivity index was 14.4.

What about the Selectivity index [31] of the same compound?
Its Selectivity index is 14.4.

And the IC50 [32]?
The IC50 was 11.7 µM and 4.47 µM.

What about the Selectivity index [33] of the same compound?
The Selectivity index was 24.7.

With `Nc1nc2c(ncn2COCCO)c(=O)[nH]1` [ACYCLOVIR] as the compound, how does the IC50 [7] read?
Its IC50 is over 88.8 µM.

And the IC50 [8]?
Its IC50 is 138 µM.

What about the IC50 [9] of the same compound?
Its IC50 is 111 µM.

And the IC50 [10]?
The IC50 was 131 µM.

And the IC50 [11]?
Its IC50 is 37.8 µM.

What about the IC50 [12] of the same compound?
Its IC50 is 190 µM.

What about the IC50 [13] of the same compound?
The IC50 was 444 µM.

What about the IC50 [14] of the same compound?
The IC50 was 379 µM.

What about the IC50 [15] of the same compound?
Its IC50 is 6.66 µM.

And the IC50 [16]?
Its IC50 is over 44.4 µM.

What about the IC50 [17] of the same compound?
Its IC50 is 62.8 µM.

And the IC50 [18]?
Its IC50 is over 88.8 µM.

What about the Selectivity index [34] of the same compound?
The Selectivity index was 34.

And the Selectivity index [35]?
Its Selectivity index is 589.

What about the Selectivity index [36] of the same compound?
Its Selectivity index is 117.

And the Selectivity index [37]?
The Selectivity index was 50.

And the Selectivity index [38]?
The Selectivity index was 32.

What about the Selectivity index [39] of the same compound?
Its Selectivity index is 40.

And the Selectivity index [40]?
The Selectivity index was 23.

What about the Selectivity index [41] of the same compound?
Its Selectivity index is 23.

What about the Selectivity index [42] of the same compound?
The Selectivity index was 11.

And the Selectivity index [43]?
The Selectivity index was 100.

What about the Selectivity index [44] of the same compound?
The Selectivity index was 70.

And the Selectivity index [45]?
Its Selectivity index is 50.

What about the Selectivity index [46] of the same compound?
Its Selectivity index is 667.

What about the Selectivity index [47] of the same compound?
The Selectivity index was 10.
